Compound activity from PubChem.
Most compounds without a hit are left out; they make up all but 1.4% or so of the library.
DNA FID counter: fluorescent intercalator displacement, NS3 helicase counter-screen; actives 0.17% (n = 290,000); AID 1845; inhibition, % at 7.9 µM; DNA fluorescent intercalator displacement, fluorescence; in the data active means inhibition above about 37%;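 further: higher means more ethidium bromide displaced from hairpin DNA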
PLCb3 inh: inhibitors of human phospholipase C beta3 | Purified PLC-beta3, fluorogenic substrate, fluorescence | AID 720704 | actives 0.18% (n = 370,000) | Q01970 | inhibition, % at 12.2 µM; in the data active means inhibition above about 11%
DDE Tn6 FP inh: disrupts Tn6 cyclic peptide binding to fibrin D-Dimer-E complex | actives 0.21% (n = 370,000) | Fibrin DD(E) TRITC-Tn6 fluorescence polarization displacement | inhibition, % at 8.3 µM | P02675 | AID 720509;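 active means inhibition above a per-campaign cutoff: mean of compounds within control limits plus 3 SD, cut at about 15% in these data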
Target sequence (P02675 whole entry, looked up): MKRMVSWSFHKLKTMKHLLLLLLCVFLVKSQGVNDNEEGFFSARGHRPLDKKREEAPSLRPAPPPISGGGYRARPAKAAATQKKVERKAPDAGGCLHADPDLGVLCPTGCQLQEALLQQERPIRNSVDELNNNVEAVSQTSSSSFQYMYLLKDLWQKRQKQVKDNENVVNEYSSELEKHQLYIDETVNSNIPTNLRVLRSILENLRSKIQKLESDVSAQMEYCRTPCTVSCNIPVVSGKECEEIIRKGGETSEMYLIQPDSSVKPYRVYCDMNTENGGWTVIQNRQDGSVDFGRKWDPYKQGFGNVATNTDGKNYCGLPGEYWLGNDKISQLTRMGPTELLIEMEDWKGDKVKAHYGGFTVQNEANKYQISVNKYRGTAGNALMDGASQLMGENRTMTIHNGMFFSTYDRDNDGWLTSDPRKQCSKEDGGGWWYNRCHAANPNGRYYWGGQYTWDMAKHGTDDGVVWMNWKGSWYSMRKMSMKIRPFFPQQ
DDE Tn7 FP inh: DD(E)-Tn7 binding inhibition, primary FP screen; actives 0.13% (n = 370,000); AID 720508; inhibition, % at 8.3 µM; P02675; FP displacement of FITC-Tn7 peptide from fibrin DD(E); 0% = median of compound wells per plate;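 active means inhibition above the mean of compounds falling within the control limits plus 3 SD of them, cut at about 14% in these data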
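Test system: human clot-derived fibrin DD(E) complex / Quantity: 2 µM final DD(E) protein / Incubation: 10 min plus 3 h, room temperature / Measured by: fluorescence polarization / Benchmarks: high control of 10 µM Aha-Tn7 peptide / Replicates: singlicate testing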
PLCg1 inh: PLC-gamma1 (human) inhibition, primary screen. actives 0.84% (n = 370,000). P19174. purified PLC-gamma1, fluorogenic substrate, fluorescence. inhibition, % at 12.2 µM; in the data active means inhibition above about 9.5%
Each line names hits and unclear results; the compound was inactive in the other large screens; ! = repeats disagree.

O=C1Cc2ccccc2C(=O)N1	PLCg1 inh 11 (no result: DNA FID counter)
CCNC(=O)c1ccc(NS(=O)(=O)c2ccccc2)cc1	none
COc1ccc(/C=C/C(=O)NC(C)CCc2ccccc2)cc1OC (configuration not stated)	none
c1ccc(-c2noc(CN3CCCC(OCc4ccccn4)C3)n2)cc1 (configuration not stated)	DNA FID counter 60
Cc1cc(C)c(C)c(OCC(=O)NCC2CCCO2)c1 (configuration not stated)	PLCg1 inh 12.1
CC(=O)OCCn1c(=O)c2cc3c(=O)n(CCOC(C)=O)c(=O)c3cc2c1=O	PLCg1 inh 9.9
COc1cccc(N(C(=O)c2ccco2)C(C(=O)NC2CCCC2)c2ccc(N3CCOCC3)cc2)c1 (configuration not stated)	none
COc1ccc(S(=O)(=O)N2CCCCCC2)cc1NC(=O)Cc1cc(OC)c(OC)c(OC)c1	none
C/C(=N\NC(=O)c1ccccc1F)c1cccc(NC(=O)c2ccc(C)cc2)c1	none
C/C(=N/NC(=O)c1ccc(Br)s1)c1cccnc1	none
C[C@@H]1CN([C@H](C)CO)C(=O)c2cc(NC(=O)Nc3ccc(C(F)(F)F)cc3)ccc2O[C@H]1CN(C)C(=O)Nc1ccc(F)cc1	none (no result: DNA FID counter)
C[C@H](CO)N1C[C@H](C)[C@@H](CN(C)CC2CCCCC2)Oc2c(NS(=O)(=O)c3ccccc3)cccc2C1=O	PLCb3 inh 11 (no result: DNA FID counter)
C[C@@H]1COc2cc(N3CCN(Cc4ccccc4F)CC3)ccc2S(=O)(=O)N1	PLCg1 inh 9.8 (no result: DNA FID counter)
CCN(CC)CCC(=O)Nc1cccc2c1C(=O)c1ccccc1C2=O	DNA FID counter 69.1
COc1ccc(-c2ccc(OC)c([C@H]3[C@H]4C=CC[C@@H](C)[C@@H]4C(=O)N3Cc3ccccc3)c2)cc1	none (no result: DNA FID counter)
O=[N+]([O-])c1cc([N+](=O)[O-])c2oc(-c3ccccc3)c(Br)c2c1O	DNA FID counter 47 (no result: PLCb3 inh, DDE Tn6 FP inh, DDE Tn7 FP inh, PLCg1 inh)
Nc1ncnc2c1ncn2CCN1CCCCC1	none
CCOC(=O)Nc1ccc(NCc2ccc(F)cc2)nc1N	DDE Tn7 FP inh 22.8 (no result: DNA FID counter)
CCC[C@@H](CN1CCC[C@H]1CN1C(N)=NC[C@H]1CC(C)C)N1C[C@@H](Cc2ccccc2)N(CCc2ccc(Cl)c(Cl)c2)C1=N	PLCb3 inh 12.0 (no result: DNA FID counter)
Cc1ccc(-c2cc(-c3ccccc3)nc(N(C)N)n2)cc1	none
CCOC(=O)c1cnc2c(C)cc(Cl)cc2c1NCCCN1CCOCC1	DNA FID counter 45.9
CN1/C(=C/C=C/c2n(C)c3cc([N+](=O)[O-])c([N+](=O)[O-])cc3[n+]2C)C(C)(C)c2ccccc21	PLCb3 inh 13, PLCg1 inh 9.7 (no result: DNA FID counter)
Cc1nn(CC(=O)NCCCN2CCC(N3CCCCC3)CC2)c(=O)c2cc(-c3ccccc3)nn12	DNA FID counter 38.4
Cc1cc(C)c2cccc(N)c2n1	none
O=C1CCCN1c1ccc(S(=O)(=O)N2CCCCC2)cc1[N+](=O)[O-]	none
Cc1sc(NC(=O)C2C3CCC(O3)C2C(=O)O)nc1-c1ccc(CC(C)C)cc1 (configuration not stated)	none
CCOC(CNC(=O)CN1C(=O)COc2ccc(S(=O)(=O)N3CCOCC3)cc21)OCC	none
O=C(O)CCCCCn1c(SCC(=O)c2ccc(O)c(O)c2)nc2ccsc2c1=O	PLCg1 inh 11
N#CC(c1ccc(Cl)cc1)c1nc2ccccc2nc1C(F)(F)F (configuration not stated)	none
Cc1ccc(SCC(=O)Nc2ccc(N3CCN(C)CC3)c(F)c2)c(C)c1	DNA FID counter 38.9
Cn1c(=O)c(NCCO)c2c3c(cccc31)C(=O)c1ccccc1-2	DDE Tn6 FP inh 37
C1CCC2(CC1)OCC1(CO2)COC2(CCCCC2)OC1	none
O=C(NN=C1CCCC1)c1sc2ccccc2c1Cl	none
COc1ccc(OC)c(C(c2nnnn2CCc2ccccc2)N2CCN(c3ccccc3)CC2)c1 (configuration not stated)	PLCg1 inh 11
FC(F)(F)c1cc(-c2ccco2)nc(-n2cnc3ccccc32)n1	none
COc1ccccc1NC(=O)CSc1nnc(Cn2c(=O)sc3ccccc32)n1C	none
CN(CCC#N)c1ccc(/C=C(\C#N)c2ccccn2)cc1	DDE Tn6 FP inh 31
Cc1ccc(-c2nnc(Nc3ccc(C(=O)N(C)C)cc3)c3ccccc23)cc1S(=O)(=O)NCC1CCCO1 (configuration not stated)	none
COc1ccc(Nc2nc(N3CCN(C)CC3)nc3ccccc23)c(OC)c1	DNA FID counter 46
CCC1CCCCN1S(=O)(=O)c1ccc(C(=O)N(CCCN(C)C)c2nc3cc4c(cc3s2)OCO4)cc1 (configuration not stated)	DNA FID counter 39
CCCC(C)C(=O)Nc1cc([N+](=O)[O-])ccc1Cl (configuration not stated)	none
COc1ccc2nc(C)cc(Nc3ccc(N4CCN(C)CC4)cc3)c2c1	DNA FID counter 83.6
CCNC(=O)C1Cc2ccccc2CN1S(=O)(=O)c1ccc(F)cc1 (configuration not stated)	none
Cc1cccc[n+]1CC(=O)/C=C1\N(C)c2ccccc2C1(C)C	none
CCOc1ccc(NC(=O)COc2ccc(OC)cc2)cc1	none
Cn1cc(C(=O)c2ccc(Cl)cc2Cl)cc1C(=O)N/N=C(\N)COc1ccc(Cl)cc1Cl	PLCg1 inh 11.9
COc1cc2nc(N3CCNCC3)nc(N)c2cc1OC	DNA FID counter 48.9
COc1cc(/C=C2/C(=O)N(c3ccc(C)c(C)c3)N=C2C)cc([N+](=O)[O-])c1O	none
Brc1ccc(C2=CC(c3cccs3)n3ncnc3N2)cc1 (configuration not stated)	DDE Tn7 FP inh 19.4
OC(COc1ccc(F)cc1Cl)CN1CCC(Cc2ccccc2)CC1 (configuration not stated)	DNA FID counter 39
O=C(COC(=O)CNC(=O)c1ccccc1F)NC12CC3CC(CC(C3)C1)C2	PLCg1 inh 12.0 (no result: DNA FID counter)
Cc1ccc(NC(=O)c2cnccn2)cc1	none
Cc1ccc(S(=O)(=O)N2CCC3(CC2)OCCN3S(=O)(=O)c2cccs2)cc1	none (no result: DNA FID counter)
Cc1ccc(S(=O)(=O)N(C)C)cc1NC(=O)COC(=O)CCNS(=O)(=O)c1ccccc1	none (no result: DNA FID counter)
CC(=C/C(=O)O)/C=C/c1ccc([N+](=O)[O-])cc1	none
COc1ccc(C(CNC(=O)c2ccc(S(=O)(=O)N(C)C)cc2)N(C)C)cc1 (configuration not stated)	none
COc1cc(SC)ccc1C(=O)Nc1c(Cl)cncc1Cl	none
CC(C)Cc1ccc(CN2CCCC(NC(=O)c3ccoc3)C2)cc1 (configuration not stated)	none
O=C(CN1C(=O)NC2(CCCCC2)C1=O)Nc1ccc2c(c1)OCCCO2	PLCg1 inh 9.6 (no result: DNA FID counter)
Cc1ccc(CN2C(=O)CSc3ccc(C(=O)NCCN4CCOCC4)cc32)cc1	DNA FID counter 43 (no result: PLCb3 inh, DDE Tn6 FP inh, DDE Tn7 FP inh, PLCg1 inh)
COc1ccc(C(=O)c2c(C)c3ccccc3n2CC(O)CNC(C)C)cc1 (configuration not stated)	DNA FID counter 37.5
O=[N+]([O-])c1ccc(N/N=C/c2ccc(O)c(O)c2O)c(S(=O)(=O)N2CCOCC2)c1	PLCg1 inh 11
Cc1c(NC(=O)CN2CCN(c3ccccc3)CC2)c(=O)n(-c2ccccc2)n1C	none
CS(=O)(=O)N1CCN(c2ccc(NC(=O)c3ccc(-c4ccc(Cl)cc4)o3)cc2)CC1	none
CCc1cc2c(SCC(=O)c3ccc(Cl)s3)ncnc2s1	PLCg1 inh 10.0
O=C(Nc1ccc2c(c1)nc1n2CCSC1)c1ccccc1	none
C[C@H](CO)N1C[C@H](C)[C@@H](CN(C)C(=O)Nc2ccc(C(F)(F)F)cc2)Oc2ccc(NC(=O)Nc3ccc(C(F)(F)F)cc3)cc2C1=O	DDE Tn6 FP inh 31 (no result: DNA FID counter)
